One compound from ChEMBL document CHEMBL4028867, “Design, Synthesis, and Characterization of N-Oxide-Containing Heterocycles with in Vivo Sterilizing Antitubercular Activity” (J Med Chem, 2017) can be followed below.

In brackets after ≈: the same amount, converted by molar mass. Activity calls are given as the source filed them. No cut-off for these calls is given here. Some results are limits rather than exact numbers.

The test system of data set [1] is Mycobacterium tuberculosis. In words: Antitubercular activity against Mycobacterium tuberculosis H37Rv ATCC 27294 under normal pH 6.8 condition. It is filed as functional.
The next data set addresses T1, Cytochrome P450 2B6 (Homo sapiens, UniProt P20813).
T1 sequence (P20813 whole entry): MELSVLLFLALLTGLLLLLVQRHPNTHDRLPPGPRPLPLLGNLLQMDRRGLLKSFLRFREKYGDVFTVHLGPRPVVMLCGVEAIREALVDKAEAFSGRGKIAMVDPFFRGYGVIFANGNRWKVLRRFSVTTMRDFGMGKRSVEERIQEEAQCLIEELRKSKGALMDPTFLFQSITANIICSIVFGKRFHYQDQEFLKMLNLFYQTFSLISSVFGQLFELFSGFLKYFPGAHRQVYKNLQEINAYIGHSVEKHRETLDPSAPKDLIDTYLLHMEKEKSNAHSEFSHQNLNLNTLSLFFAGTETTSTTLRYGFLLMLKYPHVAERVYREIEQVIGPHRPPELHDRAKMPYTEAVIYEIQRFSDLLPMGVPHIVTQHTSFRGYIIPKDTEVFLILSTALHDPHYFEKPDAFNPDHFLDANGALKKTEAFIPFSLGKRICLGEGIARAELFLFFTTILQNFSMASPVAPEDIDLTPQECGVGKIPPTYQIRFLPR
In words: Inhibition of CYP2B6 in human liver microsomes in presence of NADPH by LC-MS/MS analysis. The format is ADME.

For another data set, the target named is T2, Cytochrome P450 2C8 (Homo sapiens, UniProt P10632).
T2 sequence (P10632 whole entry): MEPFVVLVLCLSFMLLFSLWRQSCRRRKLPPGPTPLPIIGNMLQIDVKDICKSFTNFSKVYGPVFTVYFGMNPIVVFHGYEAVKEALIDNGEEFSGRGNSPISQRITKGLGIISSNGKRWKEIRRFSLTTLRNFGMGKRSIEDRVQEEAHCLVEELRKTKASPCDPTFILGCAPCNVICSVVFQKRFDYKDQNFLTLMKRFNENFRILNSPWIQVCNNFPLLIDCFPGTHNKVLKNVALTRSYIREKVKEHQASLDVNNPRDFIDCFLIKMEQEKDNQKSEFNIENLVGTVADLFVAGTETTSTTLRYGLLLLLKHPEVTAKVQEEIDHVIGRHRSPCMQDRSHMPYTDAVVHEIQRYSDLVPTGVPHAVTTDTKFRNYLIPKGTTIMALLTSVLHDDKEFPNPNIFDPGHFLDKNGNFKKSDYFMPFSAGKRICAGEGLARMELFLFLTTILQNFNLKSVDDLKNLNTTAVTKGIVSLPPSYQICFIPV
In words: Inhibition of CYP2C8 in human liver microsomes in presence of NADPH by LC-MS/MS analysis. The format is ADME. In general terms: Liver microsomes are vesicles of endoplasmic reticulum, rich in cytochrome P450 enzymes.

Data set [2] concerns Mycobacterium tuberculosis. In words: Antitubercular activity against dormant stage Mycobacterium tuberculosis H37Rv ATCC 27294 incubated for 10 days in anaerobic condition followed by incubation for 28 hrs in ambient gaseous condition measured after day 11 by two fold serial dilution assay. The format is functional.
Another data set has as its system MRC5. In words: Cytotoxicity against human MRC5 cells assessed as reduction in cell viability after 24 hrs by fluorescence assay. The format is cell-based. The conditions noted are these: MRC5, 24 h. A digest of the protocol: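 MRC-5 human lung fibroblasts; cytotoxicity reported as IC50.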
Data set [3] has as its system Mycobacterium tuberculosis. In words: Antitubercular activity against Mycobacterium tuberculosis H37Rv ATCC 27294 under acidic pH 6 condition. It is filed as functional.
The test system of data set [4] is Mycobacterium tuberculosis. In words: Antitubercular activity against Mycobacterium tuberculosis H37Rv ATCC 27294 in presence of 4% fetal bovine serum. The format is functional.
A further data set relates to Staphylococcus aureus. In words: Antimicrobial activity against Staphylococcus aureus ATCC 29213 at 200 uM incubated for 16 hrs. The format is functional.
In another data set the test system is Candida albicans. In words: Antimicrobial activity against Candida albicans ATCC 10231 at 200 uM incubated for 48 hrs. It is filed as functional.
Data set [5] concerns Mycobacterium tuberculosis. In words: Bactericidal activity against Mycobacterium tuberculosis H37Rv ATCC 27294 assessed as colony forming units at 41.24 uM after 48 hrs by time kill analysis. The format is functional. A digest of the protocol: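 Time–kill: H37Rv ATCC 27294 exposed to drug at 41.24 μM, alongside INH 0.72 μM, RMP 0.01 μM and MOX 0.88 μM; log10 CFU/mL followed over days. Counts are the mean of three independent assays, ± SD.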

The next data set deals with Cytochrome P450 3A4 (Homo sapiens, UniProt P08684). In words: Inhibition of CYP3A4 in human liver microsomes in presence of NADPH by LC-MS/MS analysis. The format is ADME.
The subject of data set [6] is Mus musculus. In words: Toxicity in BALB/c mouse assessed as change in lung weight at 200 mg/kg, po qd administered via gavage after 10 days. It is filed as organism-based. The conditions noted are these: in vivo, 240 h. A digest of the protocol:
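Mice given one daily oral gavage dose of 200 mg/kg body weight for 10 days with daily behavioural monitoring (hippocratic screening); heart, lung, spleen, kidney and liver weights compared with controls by ANOVA and Dunnett's test, p < 0.05.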

The subject of data set [7] is Mus musculus. In words: Hepatotoxicity in BALB/c mouse assessed as change in alkaline phosphatase level in plasma at 200 mg/kg, po qd administered via gavage after 10 days. It is filed as toxicity, organism-based. The conditions noted are these: in vivo, 240 h.
For data set [8], the system named is Mycobacterium tuberculosis. In words: Antitubercular activity against Mycobacterium tuberculosis Erdman infected in BALB/c mouse at 200 mg/kg, po qd dosed via gavage starting at 10 days post-infection and terminated at 29 day post-infection for 5 consecutive days each week and measured 3 day wash-out period at 31 day-postinfection. It is filed as functional, organism-based. Summed up:
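Drug in cholesterol/phospholipid microemulsion was given by oral gavage (200 μL) once daily, 5 days/week, from day 10 to day 29 post-infection; n = 7/group. After a 3-day washout, lungs were homogenized in HBSS-Tween at day 31 and plated on Middlebrook 7H11 for CFU.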

The subject of data set [9] is Mycobacterium tuberculosis. In words: Growth inhibition of Mycobacterium tuberculosis H37Rv exposed to plasma from BALB/c mouse treated with 300 mg/kg, po administered through microemulsion vehicle as single oral dose per gavage after 1 hr by Resazurin microtiter assay. The settings on record: read-out: GI. It is filed as functional. A digest of the protocol:
(§1)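 The microemulsion was 10% cholesterol, 10% phosphatidylcholine/sodium oleate/polyoxyl 40 hydrogenated castor oil (3:6:8) and 80% phosphate buffer pH 7.4. Plasma taken at 0.3, 1, 2 or 4 h was tested by REMA for % Mtb growth inhibition, and plasma level was estimated against the in-vitro REMA MIC.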

Data set [10] deals with Mycobacterium tuberculosis. In words: Growth inhibition of Mycobacterium tuberculosis H37Rv exposed to plasma from BALB/c mouse treated with 300 mg/kg, po administered through microemulsion vehicle as single oral dose per gavage after 2 hrs by Resazurin microtiter assay. It is filed as functional. The settings on record: read-out: GI. A digest of the protocol:
as §1
A general note: Resazurin is reduced to fluorescent resorufin, in cell work by metabolically active cells.

Data set [11] concerns Mycobacterium tuberculosis. In words: Growth inhibition of Mycobacterium tuberculosis H37Rv exposed to plasma from BALB/c mouse treated with 300 mg/kg, po administered through microemulsion vehicle as single oral dose per gavage after 4 hrs by Resazurin microtiter assay. It is filed as functional. The settings on record: read-out: GI. A digest of the protocol:
as §1

The subject of data set [12] is Mycobacterium tuberculosis. In words: Downregulation of htrA gene in Mycobacterium tuberculosis H37Rv at 2 times MIC90 after 4 hrs by microarray analysis. The format is functional.
A short description of data set [13]: Induction of nitric oxide release by Griess assay. Summed up: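 Griess assay: chemical detection of nitrite ions in solution as indicator of nitric oxide release.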
(In general: Griess reagent forms a coloured azo dye with nitrite.)

Cytochrome P450 3A4, sequence (P08684 whole entry): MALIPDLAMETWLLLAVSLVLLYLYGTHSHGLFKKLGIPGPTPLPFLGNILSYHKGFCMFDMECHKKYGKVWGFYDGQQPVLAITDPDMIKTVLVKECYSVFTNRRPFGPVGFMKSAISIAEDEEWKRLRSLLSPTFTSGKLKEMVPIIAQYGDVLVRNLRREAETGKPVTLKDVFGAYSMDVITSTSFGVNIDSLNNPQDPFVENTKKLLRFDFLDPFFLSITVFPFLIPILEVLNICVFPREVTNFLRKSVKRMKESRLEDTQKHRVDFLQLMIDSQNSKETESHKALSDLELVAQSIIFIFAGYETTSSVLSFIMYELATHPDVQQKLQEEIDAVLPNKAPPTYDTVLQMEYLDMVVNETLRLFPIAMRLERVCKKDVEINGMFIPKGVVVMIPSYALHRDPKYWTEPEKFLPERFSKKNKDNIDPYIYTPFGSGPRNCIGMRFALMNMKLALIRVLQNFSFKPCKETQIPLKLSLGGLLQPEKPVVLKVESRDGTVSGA

What is called MIC90 is the lowest concentration that inhibits either 90% of growth or 90% of the strains tested, depending on the study. As usually defined, the IC50 is the concentration that inhibits the measured activity by half. As for `O=C(N/N=C/c1ccc2no[n+]([O-])c2c1)c1ccncc1`, the MIC90 in data set [1] came to 5.47 µM (≈ 1.55 µg/mL); in data set [2] it was 6.62 µM (≈ 1.88 µg/mL); in [3], 3.41 µM (≈ 0.966 µg/mL); in data set [4], 9.81 µM. The IC50 at Cytochrome P450 2B6 was greater than 20 µM; at Cytochrome P450 2C8, greater than 20 µM; in the data set on MRC5 it was 519 µM; at Cytochrome P450 3A4, greater than 20 µM. Besides, the outcome (in the data set on Staphylococcus aureus; with Candida albicans; in data set [8]; in [13]) was inactive. Moreover, the figures for the Activity (in data set [5]; in the data set on Mus musculus [6]; with Mus musculus [7]) were 6.7 log10CFU/ml, “Non-Toxic” and “Non-Toxic”, respectively. Moreover, the inhibition in vivo at 300 mg/kg in data set [9] came to 79%; in [10] it was 76%; in data set [11], 51.3%. Moreover, the outcome in data set [12] was Active.
